Reference: ChEMBL document CHEMBL5625181, “Exploring the 1,3-benzoxazine chemotype for cannabinoid receptor 2 as a promising anti-cancer therapeutic” (Eur J Med Chem, 2023)
Calls of active or inactive are those of the source. The rule behind the calls is not given here.

How the values were obtained:
Cannabinoid receptor 2 [1] = target: T1, Cannabinoid receptor 2 (Homo sapiens, UniProt P34972); assay: Displacement of [3H]CP55,940 from human CB2 receptor expressed in CHO cells membrane assessed as residual activity at 0.1 uM by scintillation counting analysis relative to control; format: cell membranes
Method in brief: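 Membranes (2.5 µg) from CHO cells stably expressing human CB2, in 50 mM Tris-HCl, 5 mM MgCl2, 1 mM CaCl2, 2 mg/mL BSA, pH 7.4. Incubated 30 min at 37 °C with 0.8 nM [3H]CP55,940 and 0.1 µM compound (final). Nonspecific binding with 1 µM unlabelled CP55,940. Filtered on PEI-soaked GF/B filters, scintillation counted. Quintuplicate, ≥3 experiments.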

Cannabinoid receptor 2 [2] = target: T1, Cannabinoid receptor 2; assay: Agonist activity at human recombinant Cannabinoid receptor 2 by GTPgammaS binding assay; format: functional
Method in brief: (§1)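 [35S]GTPγS filtration assay. Membranes (5 µg CB2 or 10 µg/well CB1), permeabilized with equal mass of saponin, preincubated 20 min at room temperature with compound (0-100 μM) in 20 mM HEPES, 100 mM NaCl, 10 mM MgCl2, 10 µM GDP, pH 7.4. Then 0.3 nM [35S]GTPγS for 30 min at 37 °C. Quintuplicate, ≥3 experiments. pEC50 from non-linear fit.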

Cannabinoid receptor 1 = Cannabinoid receptor 1 (Homo sapiens, UniProt P21554); assay: Agonist activity at human recombinant Cannabinoid receptor 1 by GTPgammaS binding assay; format: functional; method in brief: as §1
BT-549 [3] = assay: Inhibition of colony formation in human BT-549 cells assessed as decrease in number of colonies at 0.1 uM incubated for 14 days by inverted phase contrast microscope relative to control; format: functional, cell-based; settings: time 14.0 day
Method in brief: (§2)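 BT549 seeded at 1 x 10^3 cells/well and grown at 37 °C for at least 14 days with vehicle or compound. Colonies fixed and stained with 6% glutaraldehyde/0.5% crystal violet for 30 min, then counted by inverted phase-contrast microscopy (10x). Expressed as % of vehicle. Three independent experiments, each at least in triplicate.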

BT-549 [4] = assay: Antiproliferative activity against human BT-549 cells assessed as decrease in cell proliferation at 0.1 uM by MTT assay; format: functional, cell-based
Method in brief: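 BT549 in RPMI-1640 with 10% FBS and insulin, seeded at 1.5 x 10^4/well overnight. Sub-confluent cells treated at 37 °C. MTT added at 1 mg/mL final for 3 h at 37 °C in the dark, formazan dissolved in DMSO, absorbance read at 590 nm. Expressed as % of vehicle.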

BT-549 [5] = assay: Antiproliferative activity against human BT-549 cells transfected with CNR2 siRNA assessed as inhibition of cell proliferation at 0.1 uM incubated after 24 hrs by MTT assay; format: functional, cell-based
Method in brief: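 BT549 transfected with 50 nM CNR2 siRNA or scramble oligo (Lipofectamine RNAiMAX). After 24 h, treated for a further 24 h. Viability by MTT: 1 mg/mL final for 3 h at 37 °C, formazan dissolved in DMSO, absorbance read at 590 nm.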

Cannabinoid receptor 2 [6] = target: T1, Cannabinoid receptor 2; assay: Agonist activity at human recombinant Cannabinoid receptor 2 assessed as stimulation of GTPgammaS binding at 1 uM by GTPgammaS binding assay relative to control; format: functional
Method in brief: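 CB2 membranes (ChemiSCREEN) at 5 µg, permeabilised with an equal mass of saponin. Pre-incubated with ligand for 20 min at RT in 20 mM HEPES, 100 mM NaCl, 10 mM MgCl2, pH 7.4, with 10 µM GDP. Then 0.3 nM [35S]GTPγS for 30 min at 37 °C. Stopped with ice-cold phosphate buffer, filtered on PEI-soaked GF/B, scintillation counted. Quintuplicates, ≥3 experiments.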

HCC1954 = assay: Antiproliferative activity against human HER2-positive HCC1954 cells assessed as change in cell proliferation by MTT assay; format: functional, cell-based
Method in brief: (§3)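 Cells seeded at 1.5 x 10^4/well and incubated overnight; sub-confluent cells treated at 37 °C for 24, 48 or 72 h. MTT added (final 1 mg/mL), 3 h at 37°C in the dark, formazan dissolved in DMSO, read at 590 nm. Expressed as % of vehicle; mean ± SEM of three experiments, each at least in quintuplicate.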

MCF-10A = assay: Cytotoxicity activity against human MCF-10A cells assessed as change in cell proliferation by MTT assay; format: toxicity, cell-based; method in brief: as §3
BT-549 [7] = assay: Inhibition of colony formation in human BT-549 cells assessed as decrease in number of colonies at 10 uM incubated for 14 days by inverted phase contrast microscope relative to control; format: functional; parameters: scale not given: the % may be the effect or the level left; settings: time 14 day; method in brief: as §2
BT-549 [8] = assay: Antiinflammatory activity in human BT-549 cells transfected with CNR2 siRNA assessed as decrease in IL-6 level at 10 uM incubated for 48 hrs by ELISA method; format: functional, cell-based
Method in brief: (§4)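 BT549 cells seeded at 1.5 x 10^4 cells/well, transfected with 50 nM CNR2 siRNA or scramble oligo, then treated with vehicle or 10 μM compound at 37 °C for 48 h. TNF-α and IL-6 in supernatant measured by ELISA at 450 nm. Expressed as % of vehicle; mean ± SEM of three experiments in triplicate.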

Cannabinoid receptor 2 [9] = target: T1, Cannabinoid receptor 2; assay: Agonist activity at human Cannabinoid receptor 2 in BT-549 cells assessed as downregulation in ERK1/2 phosphorylation level at 10 uM and observed within 5 min by Western blot analysis relative to control; format: functional, cell-based
Method in brief: (§5)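 BT549 cells, untransfected or transfected with scramble oligo or CNR2 siRNA, incubated at 37°C with or without 10 μM compound for the indicated periods. Phospho-ERK1/2 measured by Western blot on whole lysates (20-40 µg/lane, SDS-PAGE, PVDF, enhanced chemiluminescence). Values compared with relative vehicle-treated cells.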

Cannabinoid receptor 2 [10] = target: T1, Cannabinoid receptor 2; assay: Agonist activity at human Cannabinoid receptor 2 in BT-549 cells transfected with CNR2 siRNA assessed as downregulation in ERK1/2 phosphorylation level at 10 uM and observed after 5 mins by Western blot analysis relative to control; format: functional, cell-based; method in brief: as §5
BT-549 [11] = assay: Antiproliferative activity against human BT-549 cells assessed as inhibition in cell proliferation at 1 to 10 uM incubated after 24 hrs by MTT assay; format: functional, cell-based; settings: dose 1-10 µM; method in brief: as §3
BT-549 [12] = assay: Antiinflammatory activity in human BT-549 cells assessed as decrease in IL-6 level at 10 uM incubated for 48 hrs by ELISA method relative to control; format: functional; parameters: scale not given: the % may be the effect or the level left
Method in brief: (§6)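 BT549 cells seeded at 1.5 x 10^4/well and treated after 24 h with vehicle or compound at 37 °C for 48 h. TNF-α and IL-6 in supernatant measured by ELISA at 450 nm against a recombinant cytokine standard curve (0-1000 pg/mL). Expressed as % of vehicle. Three independent experiments, each in triplicate.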

BT-549 [13] = assay: Antiinflammatory activity in human BT-549 cells assessed as decrease in TNF-alpha level at 10 uM incubated for 48 hrs by ELISA method relative to control; format: functional; parameters: scale not given: the % may be the effect or the level left; method in brief: as §6
BT-549 [14] = assay: Antiinflammatory activity in human BT-549 cells transfected with CNR2 siRNA assessed as decrease in TNF-alpha level at 10 uM incubated for 48 hrs by ELISA method; format: functional, cell-based; method in brief: as §4
Cannabinoid receptor 2 [15] = target: T1, Cannabinoid receptor 2; assay: Agonist activity at human Cannabinoid receptor 2 in BT-549 cells assessed as downregulation in ERK1/2 phosphorylation level at 10 uM by westernblot analysis; format: functional, cell-based; settings: filed as agonist, time 5-60 min, TDE = time-dependent effect; method in brief: as §5
MDA-MB-231 = assay: Antiproliferative activity against human triple negative MDA-MB-231 cells assessed as change in cell proliferation by MTT assay; format: functional, cell-based; method in brief: as §3
Cannabinoid receptor 2 [16] = target: T1, Cannabinoid receptor 2; assay: Agonist activity at human Cannabinoid receptor 2 in BT-549 cells assessed as change in ERK1/2 phosphorylation level at 10 uM and observed after 10 min by westernblot analysis; format: functional, cell-based; method in brief: as §5
BT-549 [17] = assay: Antiproliferative activity against human BT-549 cells assessed as inhibition in cell proliferation incubated after 72 hrs by MTT assay; format: functional, cell-based; settings: dose 0.1-10 µM; method in brief: as §3
BT-549 [18] = assay: Antiproliferative activity against human BT-549 cells transfected with CNR2 siRNA assessed as inhibition of cell proliferation at 10 uM incubated after 24 hrs by MTT assay; format: functional, cell-based
Method in brief: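 BT549 cells transfected with 50 nM CNR2 siRNA or scramble control by lipofection. After 24 h, treated with vehicle or 10 µM compound for a further 24 h. Viability by MTT (1 mg/mL, 3 h, 37°C, 590 nm).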

Chain of Cannabinoid receptor 1 (P21554 whole entry): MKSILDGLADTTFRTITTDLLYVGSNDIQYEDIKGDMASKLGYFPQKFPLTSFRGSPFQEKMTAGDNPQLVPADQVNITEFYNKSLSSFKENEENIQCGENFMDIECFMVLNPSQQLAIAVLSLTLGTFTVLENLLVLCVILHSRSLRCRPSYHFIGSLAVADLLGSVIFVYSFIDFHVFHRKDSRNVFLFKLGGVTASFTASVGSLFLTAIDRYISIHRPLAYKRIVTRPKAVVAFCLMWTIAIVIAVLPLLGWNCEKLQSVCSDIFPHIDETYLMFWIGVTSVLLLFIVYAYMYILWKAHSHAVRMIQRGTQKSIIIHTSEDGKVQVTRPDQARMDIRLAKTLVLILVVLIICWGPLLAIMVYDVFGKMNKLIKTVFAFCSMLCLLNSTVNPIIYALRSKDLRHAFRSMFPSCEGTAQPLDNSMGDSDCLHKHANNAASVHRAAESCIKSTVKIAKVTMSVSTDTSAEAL
T1 sequence (P34972 whole entry): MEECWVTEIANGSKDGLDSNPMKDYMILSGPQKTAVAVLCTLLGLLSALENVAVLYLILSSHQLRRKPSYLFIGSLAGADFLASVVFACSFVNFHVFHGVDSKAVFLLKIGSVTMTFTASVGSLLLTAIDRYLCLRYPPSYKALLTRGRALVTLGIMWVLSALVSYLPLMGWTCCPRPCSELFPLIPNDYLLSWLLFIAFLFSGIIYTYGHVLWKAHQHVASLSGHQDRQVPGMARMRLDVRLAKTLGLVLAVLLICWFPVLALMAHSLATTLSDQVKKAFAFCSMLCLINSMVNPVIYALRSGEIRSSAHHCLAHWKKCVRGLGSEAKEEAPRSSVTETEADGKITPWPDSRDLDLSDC

SMILES | Activity (Cannabinoid receptor 2 [1]) [%] | EC50 (Cannabinoid receptor 2 [2]; read-out: pEC50 (converted)) [nM] | EC50 (Cannabinoid receptor 1; read-out: pEC50 (converted)) [nM] | further results
O=C1NC2(CCCCC2)Oc2cc(OS(=O)(=O)c3ccccc3[N+](=O)[O-])ccc21 | < 80 | 2140 | > 10000 | –
Cc1ccc(S(=O)(=O)Oc2ccc3c(c2)OC(C)(C)N(Cc2ccc(F)cc2)C3=O)cc1 | < 80 | 195 | > 10000 | –
COc1cccc(S(=O)(=O)Oc2ccc3c(c2)OC2(CCCCC2)N(Cc2ccccc2)C3=O)c1 | < 80 | 417 | > 10000 | –
COc1cccc(COc2ccc3c(c2)OC(C)(C)N(Cc2ccc(F)cc2)C3=O)c1 | < 80 | – | – | pEC50 (Cannabinoid receptor 2 [2]): inactive
O=C1c2ccc(OS(=O)(=O)c3ccc4c(c3)OCCO4)cc2OC2(CCOCC2)N1Cc1ccccc1 | < 80 | – | – | –
CCCn1c(C)c(C(=O)c2cccc3ccccc23)c2ccccc21 | – | – | – | inhibition (BT-549 [3]): Active; Activity (BT-549 [4]): Active; Activity (BT-549 [5]): inactive; Activity (Cannabinoid receptor 2 [6]): 233%
COc1cccc(COc2ccc3c(c2)OC(C)(C)N(Cc2ccc(C(C)C)cc2)C3=O)c1 | < 80 | – | – | pEC50 (Cannabinoid receptor 2 [2]): inactive
O=C1c2ccc(OS(=O)(=O)Cc3ccccc3)cc2OC2(CCCCC2)N1Cc1ccccc1 | < 80 | 759 | > 10000 | –
Cn1cnc(S(=O)(=O)Oc2ccc3c(c2)OC2(CCCCC2)N(Cc2ccccc2)C3=O)c1 | < 80 | 1000 | > 10000 | –
CC1(C)Oc2cc(OCc3ccc(OC(F)(F)F)cc3)ccc2C(=O)N1Cc1ccc(F)cc1 | < 80 | – | – | pEC50 (Cannabinoid receptor 2 [2]): inactive
CN(C)C(=O)CN1C(=O)c2ccc(OS(=O)(=O)c3ccc(Br)cc3)cc2OC1(C)C | < 80 | – | – | –
O=C1c2ccc(OS(=O)(=O)c3cccc([N+](=O)[O-])c3)cc2OC2(CCOCC2)N1Cc1ccccc1 | < 80 | 204 | > 10000 | –
O=C1c2ccc(OS(=O)(=O)c3cccs3)cc2OC2(CCCCC2)N1Cc1ccccc1 | < 80 | – | > 10000 | Activity (HCC1954): Active; Activity (MCF-10A): Non-Toxic; Activity (BT-549 [7]): 75.4%; Activity (BT-549 [8]): inactive; Activity (Cannabinoid receptor 2 [9]): 30%; Activity (Cannabinoid receptor 2 [10]): inactive; inhibition (BT-549 [11]): Active; Activity (BT-549 [12]): <=70%; Activity (BT-549 [13]): <=50%; Activity (BT-549 [14]): inactive; EC50 (Cannabinoid receptor 2 [2]; read-out: EC50): 110 nM; EC50 (Cannabinoid receptor 1; read-out: EC50): > 10000 nM; Activity (Cannabinoid receptor 2 [15]): Tde; Activity (MDA-MB-231): Active; Activity (Cannabinoid receptor 2 [16]): inactive; inhibition (BT-549 [17]): Dose-Dependent Effect; Activity (BT-549 [18]): inactive
CC(C)(C)C(=O)COc1ccc2c(c1)OC(C)(C)N(Cc1ccccc1)C2=O | < 80 | – | – | pEC50 (Cannabinoid receptor 2 [2]): inactive
Cn1ccc(S(=O)(=O)Oc2ccc3c(c2)OC2(CCCCC2)N(Cc2ccc(C#N)cc2)C3=O)n1 | < 80 | 372 | > 10000 | –
N#Cc1ccc(S(=O)(=O)Oc2ccc3c(c2)OC2(CCCCC2)N(Cc2ccccc2)C3=O)cc1 | < 80 | 288 | > 10000 | –
CN1C(=O)c2ccc(OS(=O)(=O)c3ccc(Oc4ccccc4)cc3)cc2OC1(C)C | < 80 | – | – | –
O=C1c2ccc(OS(=O)(=O)c3ccc(-c4ccc(Cl)cc4)cc3)cc2OC2(CCCCC2)N1Cc1ccccc1 | < 80 | – | – | –
CC1(C)NC(=O)c2ccc(OS(=O)(=O)c3cccc4ccccc34)cc2O1 | < 80 | – | – | –
O=C1c2ccc(OS(=O)(=O)c3ccc([N+](=O)[O-])cc3)cc2OC2(CCOCC2)N1Cc1ccccc1 | < 80 | – | – | –
COc1cccc(S(=O)(=O)Oc2ccc3c(c2)OC2(CCCCC2)N(Cc2ccc(C(C)C)cc2)C3=O)c1 | < 80 | – | – | –
COc1cccc(S(=O)(=O)Oc2ccc3c(c2)OC2(CCCCC2)N(CCCCC#N)C3=O)c1 | < 80 | 776 | > 10000 | –
COc1ccc(S(=O)(=O)Oc2ccc3c(c2)OC2(CCCCC2)N(Cc2ccccc2)C3=O)cc1 | < 80 | 1480 | > 10000 | –
N#Cc1cccc(S(=O)(=O)Oc2ccc3c(c2)OC2(CCCCC2)N(Cc2ccccc2)C3=O)c1 | < 80 | 355 | > 10000 | –
N#Cc1ccc(CN2C(=O)c3ccc(OCc4ccc(OC(F)(F)F)cc4)cc3OC23CCCCC3)cc1 | < 80 | – | – | pEC50 (Cannabinoid receptor 2 [2]): inactive
CN1C(=O)c2ccc(OS(=O)(=O)c3cccc4ccccc34)cc2OC1(C)C | < 80 | 2950 | 7240 | –
